System: HEK-293T
Assay: Multiplex assay against HEK293T
Format: toxicity, cell-based
Settings: human
How it was run: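 Live cells were stained at seeding with Hoechst33342, BioTracker Green Microtubule Cytoskeleton Dye, MitoTracker Red and Annexin V Alexa Fluor 680, then imaged on a CQ1 microscope at 37°C and 5% CO2 after compound addition. CellPathfinder machine-learning gating split cells into Hoechst high-intensity objects or normal cells. Normal cells were split into healthy, pyknosed or fragmented nuclei, and pyknosed cells into mitotic or apoptotic. Tubulin, mitochondrial-mass and membrane-permeability phenotypes are per cents of healthy-nucleus cells.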

[1] = 12 h, 1 µM, compound concentration 1 uM, replicate 1
[2] = 12 h, 1 µM, compound concentration 1 uM, replicate 2
[3] = 12 h, 10 µM, compound concentration 10 uM, replicate 1
[4] = 12 h, 10 µM, compound concentration 10 uM, replicate 2
[5] = 24 h, 1 µM, compound concentration 1 uM, replicate 1
[6] = 24 h, 1 µM, compound concentration 1 uM, replicate 2
[7] = 24 h, 10 µM, compound concentration 10 uM, replicate 1
[8] = 24 h, 10 µM, compound concentration 10 uM, replicate 2
[9] = 48 h, 1 µM, compound concentration 1 uM, replicate 1
[10] = 48 h, 1 µM, compound concentration 1 uM, replicate 2
[11] = 48 h, 10 µM, compound concentration 10 uM, replicate 1
[12] = 48 h, 10 µM, compound concentration 10 uM, replicate 2

COCCCN1CCC(NC(=O)c2cc(Cl)c(N)c3c2OCC3)CC1 [PRUCALOPRIDE]
Population Apoptotic (%) [1]: 22%
Population Fragmented Nuclei (%) [1]: 10%
Population Healthy Nuclei (%) [1]: 80%
Population Hoechst High Intensity Objects (%) [1]: 8%
Population Membrane Permeable-Phenotype (%) [1]: 0%
Population Mitochondria Different-Phenotype (%) [1]: 36%
Population Mitotic Cells (%) [1]: 77%
Population Normal (%) [1]: 91%
Population Pyknosed Nuclei (%) [1]: 9%
Population Tubulin-Different-Phenotype (%) [1]: 21%
Total Cell Count [1]: 416
Population Apoptotic (%) [2]: 31%
Population Fragmented Nuclei (%) [2]: 4%
Population Healthy Nuclei (%) [2]: 82%
Population Hoechst High Intensity Objects (%) [2]: 7%
Population Mitochondria Different-Phenotype (%) [2]: 59%
Population Mitotic Cells (%) [2]: 68%
Population Normal (%) [2]: 92%
Population Pyknosed Nuclei (%) [2]: 12%
Population Tubulin-Different-Phenotype (%) [2]: 16%
Total Cell Count [2]: 397
Population Apoptotic (%) [3]: 37%
Population Fragmented Nuclei (%) [3]: 8%
Population Healthy Nuclei (%) [3]: 74%
Population Hoechst High Intensity Objects (%) [3]: 4%
Population Membrane Permeable-Phenotype (%) [3]: 0%
Population Mitochondria Different-Phenotype (%) [3]: 59%
Population Mitotic Cells (%) [3]: 62%
Population Normal (%) [3]: 95%
Population Pyknosed Nuclei (%) [3]: 17%
Population Tubulin-Different-Phenotype (%) [3]: 43%
Total Cell Count [3]: 421
Population Apoptotic (%) [4]: 56%
Population Fragmented Nuclei (%) [4]: 10%
Population Healthy Nuclei (%) [4]: 72%
Population Hoechst High Intensity Objects (%) [4]: 10%
Population Mitochondria Different-Phenotype (%) [4]: 75%
Population Mitotic Cells (%) [4]: 43%
Population Normal (%) [4]: 89%
Population Tubulin-Different-Phenotype (%) [4]: 35%
Total Cell Count [4]: 261
Population Apoptotic (%) [5]: 20%
Population Fragmented Nuclei (%) [5]: 11%
Population Healthy Nuclei (%) [5]: 78%
Population Hoechst High Intensity Objects (%) [5]: 5%
Population Membrane Permeable-Phenotype (%) [5]: 1%
Population Mitochondria Different-Phenotype (%) [5]: 18%
Population Mitotic Cells (%) [5]: 79%
Population Normal (%) [5]: 94%
Population Pyknosed Nuclei (%) [5]: 10%
Population Tubulin-Different-Phenotype (%) [5]: 14%
Total Cell Count [5]: 590
Population Apoptotic (%) [6]: 28%
Population Fragmented Nuclei (%) [6]: 8%
Population Healthy Nuclei (%) [6]: 84%
Population Hoechst High Intensity Objects (%) [6]: 4%
Population Membrane Permeable-Phenotype (%) [6]: 0%
Population Mitochondria Different-Phenotype (%) [6]: 39%
Population Mitotic Cells (%) [6]: 71%
Population Normal (%) [6]: 95%
Population Pyknosed Nuclei (%) [6]: 6%
Population Tubulin-Different-Phenotype (%) [6]: 10%
Total Cell Count [6]: 546
Population Apoptotic (%) [7]: 28%
Population Fragmented Nuclei (%) [7]: 8%
Population Healthy Nuclei (%) [7]: 77%
Population Hoechst High Intensity Objects (%) [7]: 4%
Population Membrane Permeable-Phenotype (%) [7]: 0%
Population Mitochondria Different-Phenotype (%) [7]: 48%
Population Mitotic Cells (%) [7]: 71%
Population Normal (%) [7]: 95%
Population Pyknosed Nuclei (%) [7]: 13%
Population Tubulin-Different-Phenotype (%) [7]: 32%
Total Cell Count [7]: 531
Population Apoptotic (%) [8]: 50%
Population Fragmented Nuclei (%) [8]: 13%
Population Healthy Nuclei (%) [8]: 73%
Population Hoechst High Intensity Objects (%) [8]: 9%
Population Mitochondria Different-Phenotype (%) [8]: 51%
Population Mitotic Cells (%) [8]: 50%
Population Normal (%) [8]: 90%
Population Pyknosed Nuclei (%) [8]: 12%
Population Tubulin-Different-Phenotype (%) [8]: 25%
Total Cell Count [8]: 341
Population Apoptotic (%) [9]: 24%
Population Fragmented Nuclei (%) [9]: 15%
Population Healthy Nuclei (%) [9]: 76%
Population Hoechst High Intensity Objects (%) [9]: 2%
Population Membrane Permeable-Phenotype (%) [9]: 1%
Population Mitochondria Different-Phenotype (%) [9]: 16%
Population Mitotic Cells (%) [9]: 75%
Population Normal (%) [9]: 97%
Population Pyknosed Nuclei (%) [9]: 7%
Population Tubulin-Different-Phenotype (%) [9]: 11%
Total Cell Count [9]: 1001
Population Apoptotic (%) [10]: 21%
Population Fragmented Nuclei (%) [10]: 11%
Population Healthy Nuclei (%) [10]: 81%
Population Hoechst High Intensity Objects (%) [10]: 1%
Population Membrane Permeable-Phenotype (%) [10]: 0%
Population Mitochondria Different-Phenotype (%) [10]: 15%
Population Mitotic Cells (%) [10]: 78%
Population Normal (%) [10]: 98%
Population Pyknosed Nuclei (%) [10]: 6%
Population Tubulin-Different-Phenotype (%) [10]: 9%
Total Cell Count [10]: 832
Population Apoptotic (%) [11]: 20%
Population Fragmented Nuclei (%) [11]: 16%
Population Healthy Nuclei (%) [11]: 77%
Population Hoechst High Intensity Objects (%) [11]: 1%
Population Membrane Permeable-Phenotype (%) [11]: 1%
Population Mitochondria Different-Phenotype (%) [11]: 32%
Population Mitotic Cells (%) [11]: 79%
Population Normal (%) [11]: 98%
Population Pyknosed Nuclei (%) [11]: 6%
Population Tubulin-Different-Phenotype (%) [11]: 16%
Total Cell Count [11]: 772
Population Apoptotic (%) [12]: 35%
Population Healthy Nuclei (%) [12]: 75%
Population Hoechst High Intensity Objects (%) [12]: 3%
Population Membrane Permeable-Phenotype (%) [12]: 0%
Population Mitochondria Different-Phenotype (%) [12]: 31%
Population Mitotic Cells (%) [12]: 64%
Population Normal (%) [12]: 96%
Population Pyknosed Nuclei (%) [12]: 7%
Population Tubulin-Different-Phenotype (%) [12]: 15%
Total Cell Count [12]: 528

— ChEMBL document CHEMBL5058577, “EUbOPEN Chemogenomics Library 2 (Multiplex)” (2022)
